Laboratory results taken from ChEMBL document CHEMBL2390915, “Synthesis and biological evaluation of arctigenin ester and ether derivatives as activators of AMPK” (Bioorg Med Chem, 2013).

Test system: L6
Test: Activation of AMPK in rat L6 cells assessed as phosphorylated protein level at 40 uM after 30 mins by Western blot analysis relative to arctigenin
Format: cell-based
Outline: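 L6 myoblasts kept in DMEM + 10% FBS at 37 °C, 5% CO2, then differentiated to myotubes in DMEM + 2% horse serum once 90% confluent. Cells exposed to 40 µM compound for 30 min. Lysates (Tris-HCl pH 7.5, NaCl, Na3VO4, Triton X-100, protease inhibitors) immunoblotted for phospho-AMPK and total AMPK by chemiluminescence. Band intensity × area normalized to total AMPK; three independent experiments.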

Question: For `COc1ccc(C[C@H]2COC[C@@H]2Cc2ccc(OC(=O)c3ccc(F)cc3)c(OC)c2)cc1OC`, which fold change (FC) is on record?
Answer: 0.37

Question: `COc1ccc(C[C@H]2COC(=O)[C@@H]2Cc2ccc(OC(=O)CC(C)C)c(OC)c2)cc1OC` was tested. Which fold change (FC) did it give?
Answer: 0.48

Question: For `COc1ccc(C[C@H]2COC[C@@H]2Cc2ccc(OCCc3cccnc3)c(OC)c2)cc1OC`, which fold change (FC) is on record?
Answer: 0.81

Question: How did the fold change (FC) turn out when `COc1ccc(C[C@H]2COC[C@@H]2Cc2ccc(OCCc3ccc(F)cc3)c(OC)c2)cc1OC` was run?
Answer: 0.97

Question: `COc1cc(CCOc2ccc(C[C@H]3C(=O)OC[C@@H]3Cc3ccc(OC)c(OC)c3)cc2OC)cc(OC)c1` was tested. Which fold change (FC) did it give?
Answer: 0.73

Question: How did the fold change (FC) turn out when `COc1ccc(C[C@H]2COC(=O)[C@@H]2Cc2ccc(OCCc3ccccc3Cl)c(OC)c2)cc1OC` was run?
Answer: 0.24

Question: For `COc1ccc(C[C@H]2COC(=O)[C@@H]2Cc2ccc(OCCc3ccccc3F)c(OC)c2)cc1OC`, which fold change (FC) is on record?
Answer: 0.34

Question: How did the fold change (FC) turn out when `COc1ccc(C[C@H]2COC[C@@H]2Cc2ccc(OC(=O)c3ccc(OC)c(OC)c3)c(OC)c2)cc1OC` was run?
Answer: 0.82

Question: For `COc1ccc(C[C@H]2COC(=O)[C@@H]2Cc2ccc(OC(=O)c3cccnc3)c(OC)c2)cc1OC`, which fold change (FC) is on record?
Answer: 0.87

Question: `COc1ccc(CCCOc2ccc(C[C@H]3C(=O)OC[C@@H]3Cc3ccc(OC)c(OC)c3)cc2OC)cc1OC` was tested. Which fold change (FC) did it give?
Answer: 0.71

Question: `COc1cccc(C(=O)Oc2ccc(C[C@H]3C(=O)OC[C@@H]3Cc3ccc(OC)c(OC)c3)cc2OC)c1` was tested. Which fold change (FC) did it give?
Answer: 0.64

Question: How did the fold change (FC) turn out when `CCCC(=O)Oc1ccc(C[C@H]2C(=O)OC[C@@H]2Cc2ccc(OC)c(OC)c2)cc1OC` was run?
Answer: 0.94

Question: With `COc1ccc(C[C@H]2COC(=O)[C@@H]2Cc2ccc(OCCc3ccc4c(c3)OCO4)c(OC)c2)cc1OC` as the compound, how does the fold change (FC) read?
Answer: 0.28

Question: How did the fold change (FC) turn out when `COc1ccc(C[C@H]2COC[C@@H]2Cc2ccc(OCC(=O)c3ccc(OC)c(OC)c3)c(OC)c2)cc1OC` was run?
Answer: 0.66

Question: With `COc1ccc(CCOc2ccc(C[C@H]3COC[C@@H]3Cc3ccc(OC)c(OC)c3)cc2OC)cc1OC` as the compound, how does the fold change (FC) read?
Answer: 1.45

Question: `COc1ccc(C[C@H]2COC[C@@H]2Cc2ccc(OCCc3cc(OC)c(OC)c(OC)c3)c(OC)c2)cc1OC` was tested. Which fold change (FC) did it give?
Answer: 1.25

Question: With `COc1ccc(C[C@H]2COC(=O)[C@@H]2Cc2ccc(OC(=O)c3ccc(C)cc3)c(OC)c2)cc1OC` as the compound, how does the fold change (FC) read?
Answer: 0.46

Question: How did the fold change (FC) turn out when `COCCOc1ccc(C[C@H]2C(=O)OC[C@@H]2Cc2ccc(OC)c(OC)c2)cc1OC` was run?
Answer: 0.17

Question: With `COc1ccc(CC(=O)Oc2ccc(C[C@H]3C(=O)OC[C@@H]3Cc3ccc(OC)c(OC)c3)cc2OC)cc1OC` as the compound, how does the fold change (FC) read?
Answer: 0.69

Question: For `CCCC(=O)Oc1ccc(C[C@H]2COC[C@@H]2Cc2ccc(OC)c(OC)c2)cc1OC`, which fold change (FC) is on record?
Answer: 0.25

Question: Which fold change (FC) does the source give for `COc1ccc(C[C@H]2COC(=O)[C@@H]2Cc2ccc(OC(=O)c3ccc(F)cc3)c(OC)c2)cc1OC` here?
Answer: 0.63

Question: Which fold change (FC) does the source give for `CCCCC(=O)Oc1ccc(C[C@H]2C(=O)OC[C@@H]2Cc2ccc(OC)c(OC)c2)cc1OC` here?
Answer: 1.16

Question: Which fold change (FC) does the source give for `CCOc1ccc(C[C@H]2C(=O)OC[C@@H]2Cc2ccc(OC)c(OC)c2)cc1OC` here?
Answer: 0.14

Question: For `COc1ccc(C(=O)Oc2ccc(C[C@H]3COC[C@@H]3Cc3ccc(OC)c(OC)c3)cc2OC)cc1`, which fold change (FC) is on record?
Answer: 0.25

Question: How did the fold change (FC) turn out when `COc1ccc(C[C@H]2COC(=O)[C@@H]2Cc2ccc(OC(=O)C(C)C)c(OC)c2)cc1OC` was run?
Answer: 0.82

Question: Which fold change (FC) does the source give for `COc1ccc(C[C@H]2COC[C@@H]2Cc2ccc(OC(C)=O)c(OC)c2)cc1OC` here?
Answer: 0.26

Question: `COc1ccc(C[C@H]2COC(=O)[C@@H]2Cc2ccc(OC(C)=O)c(OC)c2)cc1OC` was tested. Which fold change (FC) did it give?
Answer: 1.11

Question: How did the fold change (FC) turn out when `COc1ccc(C[C@H]2COC(=O)[C@@H]2Cc2ccc(OC(C)C)c(OC)c2)cc1OC` was run?
Answer: 0.2

Question: `COc1ccc(C(=O)Oc2ccc(C[C@H]3C(=O)OC[C@@H]3Cc3ccc(OC)c(OC)c3)cc2OC)cc1` was tested. Which fold change (FC) did it give?
Answer: 0.46

Question: Which fold change (FC) does the source give for `CCC(=O)Oc1ccc(C[C@H]2C(=O)OC[C@@H]2Cc2ccc(OC)c(OC)c2)cc1OC` here?
Answer: 0.92

Question: With `COc1cccc(C(=O)Oc2ccc(C[C@H]3COC[C@@H]3Cc3ccc(OC)c(OC)c3)cc2OC)c1` as the compound, how does the fold change (FC) read?
Answer: 0.82

Question: `COc1ccc(C[C@H]2COC(=O)[C@@H]2Cc2ccc(OC(=O)c3ccco3)c(OC)c2)cc1OC` was tested. Which fold change (FC) did it give?
Answer: 0.69

Question: Which fold change (FC) does the source give for `COc1ccc(C[C@H]2COC(=O)[C@@H]2Cc2ccc(OC(=O)C3CC3)c(OC)c2)cc1OC` here?
Answer: 0.62

Question: With `COc1ccc(C[C@H]2COC(=O)[C@@H]2Cc2ccc(OC(=O)c3ccc(OC)c(OC)c3)c(OC)c2)cc1OC` as the compound, how does the fold change (FC) read?
Answer: 0.3

Question: With `COc1ccc(C[C@H]2COC(=O)[C@@H]2Cc2ccc(OCCc3ccc(Cl)cc3)c(OC)c2)cc1OC` as the compound, how does the fold change (FC) read?
Answer: 0.26

Question: Which fold change (FC) does the source give for `COc1ccc(CCOc2ccc(C[C@H]3COC[C@@H]3Cc3ccc(OC)c(OC)c3)cc2OC)cc1` here?
Answer: 0.9

Question: How did the fold change (FC) turn out when `COc1ccc(C[C@H]2COC[C@@H]2Cc2ccc(OC(=O)CC(C)C)c(OC)c2)cc1OC` was run?
Answer: 0.25

Question: Which fold change (FC) does the source give for `COc1ccc(C[C@H]2COC(=O)[C@@H]2Cc2ccc(OCCc3ccc(F)cc3)c(OC)c2)cc1OC` here?
Answer: 0.35

Question: How did the fold change (FC) turn out when `COc1ccc(C[C@H]2COC[C@@H]2Cc2ccc(OC(=O)c3cccnc3)c(OC)c2)cc1OC` was run?
Answer: 0.71

Question: `COc1cc(C[C@H]2COC[C@@H]2Cc2ccc(OC)c(OC)c2)ccc1O` was tested. Which fold change (FC) did it give?
Answer: 0.49

Question: With `COc1ccc(C[C@H]2COC[C@@H]2Cc2ccc(OC(=O)c3ccco3)c(OC)c2)cc1OC` as the compound, how does the fold change (FC) read?
Answer: 0.41

Question: With `COc1ccc(CCCOc2ccc(C[C@H]3COC[C@@H]3Cc3ccc(OC)c(OC)c3)cc2OC)cc1OC` as the compound, how does the fold change (FC) read?
Answer: 0.97

Question: `COc1ccc(C[C@H]2COC(=O)[C@@H]2Cc2ccc(OC(=O)CC(C)(C)C)c(OC)c2)cc1OC` was tested. Which fold change (FC) did it give?
Answer: 0.32

Question: With `COc1ccc(CC(=O)Oc2ccc(C[C@H]3COC[C@@H]3Cc3ccc(OC)c(OC)c3)cc2OC)cc1OC` as the compound, how does the fold change (FC) read?
Answer: 0.83

Question: `COc1ccc(CCOc2ccc(C[C@H]3C(=O)OC[C@@H]3Cc3ccc(OC)c(OC)c3)cc2OC)cc1OC` was tested. Which fold change (FC) did it give?
Answer: 0.93

Question: Which fold change (FC) does the source give for `COc1ccc(C[C@H]2COC(=O)[C@@H]2Cc2ccc(OCCc3cc(OC)c(OC)c(OC)c3)c(OC)c2)cc1OC` here?
Answer: 0.57

Question: With `COc1ccc(COc2ccc(C[C@H]3C(=O)OC[C@@H]3Cc3ccc(OC)c(OC)c3)cc2OC)cc1OC` as the compound, how does the fold change (FC) read?
Answer: 0.36

Question: For `CCc1cncc(CCOc2ccc(C[C@H]3COC[C@@H]3Cc3ccc(OC)c(OC)c3)cc2OC)c1`, which fold change (FC) is on record?
Answer: 0.64

Question: `COc1cccc(CCOc2ccc(C[C@H]3COC[C@@H]3Cc3ccc(OC)c(OC)c3)cc2OC)c1` was tested. Which fold change (FC) did it give?
Answer: 1.33

Question: Which fold change (FC) does the source give for `C/C=C/C(=O)Oc1ccc(C[C@H]2C(=O)OC[C@@H]2Cc2ccc(OC)c(OC)c2)cc1OC` here?
Answer: 0.86

Question: How did the fold change (FC) turn out when `COc1ccc(C[C@H]2COC[C@@H]2Cc2ccc(OC(=O)C3CCCCC3)c(OC)c2)cc1OC` was run?
Answer: 0.23

Question: Which fold change (FC) does the source give for `COc1ccc(C[C@H]2COC(=O)[C@@H]2Cc2ccc(OCCc3ccc(C(C)(C)C)cc3)c(OC)c2)cc1OC` here?
Answer: 0.09

Question: For `COc1ccc(C[C@H]2COC(=O)[C@@H]2Cc2ccc(OCCc3ccccc3)c(OC)c2)cc1OC`, which fold change (FC) is on record?
Answer: 0.2

Question: With `COc1cc(CCOc2ccc(C[C@H]3COC[C@@H]3Cc3ccc(OC)c(OC)c3)cc2OC)cc(OC)c1` as the compound, how does the fold change (FC) read?
Answer: 0.68

Question: Which fold change (FC) does the source give for `CCOc1ccc(CCOc2ccc(C[C@H]3C(=O)OC[C@@H]3Cc3ccc(OC)c(OC)c3)cc2OC)cc1OCC` here?
Answer: 0.34

Question: For `COc1ccc(C[C@H]2COC(=O)[C@@H]2Cc2ccc(OC(=O)c3ccccc3)c(OC)c2)cc1OC`, which fold change (FC) is on record?
Answer: 0.81

Question: `COc1ccc(CCOc2ccc(C[C@H]3C(=O)OC[C@@H]3Cc3ccc(OC)c(OC)c3)cc2OC)cc1` was tested. Which fold change (FC) did it give?
Answer: 0.32

Question: With `COc1ccc(C[C@H]2COC[C@@H]2Cc2ccc(OCCc3ccc(F)c(F)c3)c(OC)c2)cc1OC` as the compound, how does the fold change (FC) read?
Answer: 0.91

Question: How did the fold change (FC) turn out when `COc1ccccc1CCOc1ccc(C[C@H]2C(=O)OC[C@@H]2Cc2ccc(OC)c(OC)c2)cc1OC` was run?
Answer: 0.32

Question: With `COc1ccc(C[C@H]2COC[C@@H]2Cc2ccc(OCCc3ccc(Cl)cc3)c(OC)c2)cc1OC` as the compound, how does the fold change (FC) read?
Answer: 0.79

Question: With `COc1cccc(CCOc2ccc(C[C@H]3C(=O)OC[C@@H]3Cc3ccc(OC)c(OC)c3)cc2OC)c1` as the compound, how does the fold change (FC) read?
Answer: 0.69
